Measured values as given in ChEMBL document CHEMBL4321802, “Antioxidant-Conjugated 1,2,4-Triazolo[4,3-a]pyrazin-3-one Derivatives: Highly Potent and Selective Human A2A Adenosine Receptor Antagonists Possessing Protective Efficacy in Neuropathic Pain” (J Med Chem, 2019).
Active and inactive are the calls of the source.

Columns and labels:
Adenosine receptor A2a [1] = target: T1, Adenosine receptor A2a (Homo sapiens, UniProt P29274); experiment: Displacement of [3H]NECA from human adenosine A2A receptor expressed in CHO cell membranes by radioligand competition assay
Adenosine receptor A1 = target: T2, Adenosine receptor A1 (Homo sapiens, UniProt P30542); experiment: Displacement of [3H]CCPA from human adenosine A1 receptor expressed in CHO cell membranes by radioligand competition assay
T2 sequence (P30542 whole entry): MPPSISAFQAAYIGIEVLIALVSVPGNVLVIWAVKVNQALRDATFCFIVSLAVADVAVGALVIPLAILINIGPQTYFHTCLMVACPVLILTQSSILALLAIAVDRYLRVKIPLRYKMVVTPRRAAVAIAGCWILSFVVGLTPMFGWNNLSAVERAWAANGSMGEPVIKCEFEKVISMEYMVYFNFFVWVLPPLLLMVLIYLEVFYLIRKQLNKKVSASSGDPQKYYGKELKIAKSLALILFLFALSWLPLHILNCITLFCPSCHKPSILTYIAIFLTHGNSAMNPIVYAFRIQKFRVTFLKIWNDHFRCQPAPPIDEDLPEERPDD
In short: (§1)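 Membranes from stably transfected CHO cells were made by 1000 g, then 100 000g spins. hA1 used 1.0 nM [³H]CCPA in 50 mM Tris/HCl pH 7.4. hA3 used 1.0 nM [³H]HEMADO in 50 mM Tris/HCl, 10 mM MgCl2, 1 mM EDTA, pH 8.25. Ki from competition curves, each concentration tested three to five times in triplicate, mean ± S.E.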

Adenosine receptor A2b = target: T3, Adenosine receptor A2b (Homo sapiens, UniProt P29275); experiment: Antagonist activity at human adenosine A2B receptor expressed in CHO cells assessed as inhibition of NECA-stimulated adenylyl cyclase activity by Glo-sensor cAMP assay; assay type: functional, cell-based
T3 sequence (P29275 whole entry): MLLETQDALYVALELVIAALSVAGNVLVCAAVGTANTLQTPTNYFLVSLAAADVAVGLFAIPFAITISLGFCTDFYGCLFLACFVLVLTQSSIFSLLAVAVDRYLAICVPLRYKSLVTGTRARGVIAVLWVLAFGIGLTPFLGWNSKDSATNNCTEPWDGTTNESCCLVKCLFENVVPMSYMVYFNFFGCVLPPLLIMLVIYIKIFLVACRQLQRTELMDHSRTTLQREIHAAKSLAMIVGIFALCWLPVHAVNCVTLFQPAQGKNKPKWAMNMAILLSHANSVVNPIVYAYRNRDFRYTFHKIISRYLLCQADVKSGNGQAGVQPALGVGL
In short: (§2)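 CHO cells stably expressing hA2A or hA2B AR and transiently the GloSensor cAMP biosensor. Cells were equilibrated 2 h at rt in CO2-independent medium with 3% v/v GloSensor reagent and 10% FBS. Compounds at graded concentrations were tested against NECA-induced cAMP rise; luminescence as % of maximal RLU. IC50 from nonlinear regression. Three to five runs in triplicate, mean ± S.E.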

Adenosine receptor A3 = target: T4, Adenosine receptor A3 (Homo sapiens, UniProt P0DMS8); experiment: Displacement of [3H]HEMADO from human adenosine A3 receptor expressed in CHO cell membranes by radioligand competition assay; in short: as §1
T4 sequence (P0DMS8 whole entry): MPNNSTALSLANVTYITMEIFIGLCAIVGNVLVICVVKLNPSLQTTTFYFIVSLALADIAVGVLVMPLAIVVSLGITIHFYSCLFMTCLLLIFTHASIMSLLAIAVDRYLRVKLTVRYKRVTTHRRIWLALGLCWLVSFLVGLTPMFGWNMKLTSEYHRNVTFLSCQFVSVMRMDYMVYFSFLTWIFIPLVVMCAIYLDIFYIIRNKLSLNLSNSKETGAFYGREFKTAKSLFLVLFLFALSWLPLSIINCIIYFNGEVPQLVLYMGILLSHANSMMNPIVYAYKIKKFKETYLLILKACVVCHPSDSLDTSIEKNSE

Microglia [2] = experiment: Antioxidant activity in Sprague-Dawley rat microglia assessed as suppression of oxaliplatin-dependent increase in superoxide dismutase-inhibitable superoxide anion generation at 10 uM incubated for 4 hrs in presence of oxaliplatin by spectrophotometry based cytochrome c assay; assay type: functional, cell-based
In short: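 Primary neonatal (P1–P3) Sprague–Dawley rat cortical microglia (95–98% Iba1-positive), grown to confluence at 5×10⁵/well. Cells incubated 4 h at 37 °C in serum-free DMEM with cytochrome c (1 mg/ml), ± 100 µM oxaliplatin, ± compounds at 10 µM. Absorbance at 550 nm, minus the value with bovine SOD (300 mU/ml). O2•− calculated with ε 2.1×10⁴ M⁻¹ cm⁻¹, as µM/mg protein/4 h. Three experiments, mean ± SEM.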

Adenosine receptor A2a [3] = target: Adenosine receptor A2a (Rattus norvegicus, UniProt P30543); experiment: Displacement of [3H]NECA from rat adenosine A2A receptor expressed in CHO cell membranes by radioligand competition assay
[4] = Half life in 50 mM Tris buffer; assay type: physicochemical
In short: (§3)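 Compounds incubated at 37 °C in 50 mM Tris buffer pH 7.4 or in pooled healthy-volunteer human plasma (stored -80 °C). Concentration followed over time by LC-MS/MS; t1/2 taken from the decay rate of ln(concentration) versus time. Half-lives above 240 min cannot be resolved and are given as ≥240. Ketoprofen ethyl ester served as plasma-activity reference.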

Microglia [5] = experiment: Neuroprotective activity against 10 uM Oxaliplatin-induced neurotoxicity in Sprague-Dawley rat microglia assessed as cell viability at 10 uM incubated fro 24 hrs by MTT assay (reference value: 33.2 +/- 1.3%); assay type: functional
Mus musculus [6] = experiment: Analgesic activity in CD1 albino mouse model of oxaliplatin-induced neuropathy hypersensitivity assessed as increase pain threshold at 1 to 10 mg/kg, po dosed from day 14 post oxaliplatin challenge and measured after 30 to 60 mins post dose by cold plate test; assay type: functional, organism-based
In short: (§4)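 Male CD-1 mice (22–25 g) given oxaliplatin 2.4 mg kg⁻¹ i.p. in 5% glucose on days 1-2, 5-9 and 12-14; controls got vehicle. On day 14, compounds suspended in 1% carboxymethylcellulose were given once p.o. Cold plate held at 4 °C ± 1 °C; latency to first hind-paw licking/lifting recorded, 60 s cut-off. Mean ± SEM, two experimental sets; one-way ANOVA with Bonferroni.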

Microglia [7] = experiment: Neuroprotective activity against 30 uM Oxaliplatin-induced neurotoxicity in Sprague-Dawley rat microglia assessed as cell viability at 10 uM incubated fro 24 hrs by MTT assay (reference value: 19.1 +/- 0.8%); assay type: functional
Microglia [8] = experiment: Antioxidant activity in Sprague-Dawley rat microglia assessed as suppression of oxaliplatin-induced reduction in catalase activity at 10 uM incubated for 24 hrs in presence of oxaliplatin by Amplex red dye based assay; assay type: functional, cell-based
In short: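 Primary rat microglia (5·10⁵ cells/well) exposed 24 h to oxaliplatin 10 µM ± compounds at 10 µM. Cells washed, scraped in PBS, freeze-thawed and spun 13,000×g for 10 min at 4 °C. Catalase read in the supernatant with an Amplex Red kit, normalised to BCA protein; untreated control set to 100%. Three experiments, mean ± SEM.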

Adenosine receptor A2a [9] = target: T1, Adenosine receptor A2a; experiment: Antagonist activity at human adenosine A2A receptor expressed in CHO cells assessed as inhibition of NECA-stimulated adenylyl cyclase activity by Glo-sensor cAMP assay; assay type: functional, cell-based; in short: as §2
Mus musculus [10] = experiment: Analgesic activity in CD1 albino mouse model of oxaliplatin-induced neuropathy hypersensitivity assessed as increase pain threshold at 0.03 mg/kg, po dosed from day 14 post oxaliplatin challenge and measured after 30 to 60 mins post dose by cold plate test; assay type: functional, organism-based; in short: as §4
[11] = Half life in human plasma; assay type: ADME, cell-free; in short: as §3
Mus musculus [12] = experiment: Analgesic activity in CD1 albino mouse model of oxaliplatin-induced neuropathy hypersensitivity assessed as increase pain threshold at 10 to 30 mg/kg, po dosed from day 14 post oxaliplatin challenge and measured after 15 to 45 mins post dose by cold plate test; assay type: functional, organism-based; in short: as §4
Mus musculus [13] = experiment: Analgesic activity in CD1 albino mouse model of oxaliplatin-induced neuropathy hypersensitivity assessed as increase pain threshold at 4 mg/kg, po dosed from day 14 post oxaliplatin challenge and measured up to 90 mins post dose by cold plate test; assay type: functional, organism-based; in short: as §4
Mus musculus [14] = experiment: Analgesic activity in CD1 albino mouse model of oxaliplatin-induced neuropathy hypersensitivity assessed as increase pain threshold at 40 mg/kg, po dosed from day 14 post oxaliplatin challenge and measured up to 90 mins post dose by cold plate test; assay type: functional, organism-based; in short: as §4

Sequence of Adenosine receptor A2a (Rattus norvegicus, UniProt P30543) (P30543 whole entry): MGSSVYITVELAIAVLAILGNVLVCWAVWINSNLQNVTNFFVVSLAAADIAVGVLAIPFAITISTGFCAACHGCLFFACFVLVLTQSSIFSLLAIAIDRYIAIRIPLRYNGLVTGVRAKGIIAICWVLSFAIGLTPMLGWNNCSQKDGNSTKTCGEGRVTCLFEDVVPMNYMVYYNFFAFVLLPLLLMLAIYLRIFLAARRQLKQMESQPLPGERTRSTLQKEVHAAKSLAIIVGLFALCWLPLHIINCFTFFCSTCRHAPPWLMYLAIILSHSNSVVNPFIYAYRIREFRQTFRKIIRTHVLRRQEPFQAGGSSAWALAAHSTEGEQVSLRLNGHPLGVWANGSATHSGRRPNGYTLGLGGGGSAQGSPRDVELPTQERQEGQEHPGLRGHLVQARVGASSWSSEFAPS
T1 sequence (P29274 whole entry): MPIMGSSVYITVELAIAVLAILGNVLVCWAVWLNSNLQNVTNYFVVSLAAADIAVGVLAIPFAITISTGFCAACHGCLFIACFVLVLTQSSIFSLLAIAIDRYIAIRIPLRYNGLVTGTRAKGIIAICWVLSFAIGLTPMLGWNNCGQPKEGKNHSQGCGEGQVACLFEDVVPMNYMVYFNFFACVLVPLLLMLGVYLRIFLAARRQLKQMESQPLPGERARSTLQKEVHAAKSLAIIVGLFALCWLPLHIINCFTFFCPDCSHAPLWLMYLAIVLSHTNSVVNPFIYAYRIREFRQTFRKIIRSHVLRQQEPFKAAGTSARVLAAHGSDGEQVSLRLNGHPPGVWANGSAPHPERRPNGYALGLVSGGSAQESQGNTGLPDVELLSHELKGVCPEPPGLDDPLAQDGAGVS

Compound	Ki (Adenosine receptor A2a [1])	Ki (Adenosine receptor A1)	IC50 (Adenosine receptor A2b)	Ki (Adenosine receptor A3)	also measured
COc1c(C(C)(C)C)cc(-c2cn3c(=O)n(-c4ccccc4)nc3c(N)n2)cc1C(C)(C)C	0.142 µM	0.108 µM	> 30 µM	> 30 µM	–
Nc1nc(-c2ccc3c(c2)OCO3)cn2c(=O)n(-c3ccccc3)nc12	0.0074 µM	0.013 µM	> 30 µM	0.038 µM	–
Nc1nc(-c2ccc(O)c(O)c2)cn2c(=O)n(-c3ccccc3)nc12	0.0052 µM	0.0426 µM	> 30 µM	0.95 µM	–
Nc1ccc(-c2cn3c(=O)n(-c4ccccc4)nc3c(N)n2)cc1	0.0229 µM	0.0335 µM	> 30 µM	0.254 µM	–
Nc1nc(-c2ccc(OCCNC(=O)CCCCC3CCSS3)cc2)cn2c(=O)n(-c3ccccc3)nc12 (stereo unspecified)	0.0024 µM	0.379 µM	> 30 µM	4.1 µM	Activity (Microglia [2]): Active; Ki (Adenosine receptor A2a [3]): 0.009 µM; half-life [4]: ≥ 4 h; Activity (Microglia [5]): 54.5%; Activity (Mus musculus [6]): Dose-dependent effect; Activity (Microglia [7]): 34.2%; Activity (Microglia [8]): Active; IC50 (Adenosine receptor A2a [9]): 0.116 µM; Activity (Mus musculus [10]): Active; half-life [11]: ≥ 4 h
NCCOc1ccc(-c2cn3c(=O)n(-c4ccccc4)nc3c(N)n2)cc1	0.0149 µM	0.289 µM	> 30 µM	2.13 µM	–
CC(C)(C)c1cc(C(=O)NCCOc2ccc(-c3cn4c(=O)n(-c5ccccc5)nc4c(N)n3)cc2)cc(C(C)(C)C)c1O	14.8 µM	13.7 µM	> 30 µM	> 30 µM	–
Nc1nc(-c2cc(O)c(O)c(O)c2)cn2c(=O)n(-c3ccccc3)nc12	0.0945 µM	0.176 µM	17.3 µM	5.57 µM	–
CC(C)(C)c1cc(C(=O)NCCC(=O)Nc2ccc(-c3cn4c(=O)n(-c5ccccc5)nc4c(N)n3)cc2)cc(C(C)(C)C)c1O	0.0545 µM	> 30 µM	> 30 µM	> 30 µM	Activity (Microglia [2]): Active; Ki (Adenosine receptor A2a [3]): 0.086 µM; half-life [4]: ≥ 4 h; Activity (Microglia [5]): 43.5%; Activity (Mus musculus [12]): Active; Activity (Microglia [7]): 30.6%; Activity (Microglia [8]): Active; IC50 (Adenosine receptor A2a [9]): 0.263 µM; half-life [11]: ≥ 4 h
COc1c(C)cc(-c2cn3c(=O)n(-c4ccccc4)nc3c(N)n2)cc1C	0.00017 µM	0.0045 µM	> 30 µM	0.0086 µM	–
N#CCOc1ccc(-c2cn3c(=O)n(-c4ccccc4)nc3c(N)n2)cc1	0.0082 µM	> 30 µM	> 30 µM	> 30 µM	Ki (Adenosine receptor A2a [3]): 0.039 µM; half-life [4]: ≥ 4 h; Activity (Microglia [5]): 48.7%; Activity (Mus musculus [12]): Active; Activity (Microglia [7]): 23%; IC50 (Adenosine receptor A2a [9]): 0.157 µM; half-life [11]: ≥ 4 h
Nc1nc(-c2ccc(NC(=O)CCNC(=O)CCCCC3CCSS3)cc2)cn2c(=O)n(-c3ccccc3)nc12 (stereo unspecified)	0.0364 µM	1.36 µM	> 30 µM	> 30 µM	half-life [4]: ≥ 4 h; Activity (Microglia [5]): 38.9%; Activity (Microglia [7]): 18.3%; IC50 (Adenosine receptor A2a [9]): 0.296 µM; half-life [11]: 0.683 h
Cc1cc(-c2cn3c(=O)n(-c4ccccc4)nc3c(N)n2)cc(C)c1O	0.0025 µM	0.0213 µM	> 30 µM	0.1 µM	–
O=C(O)CCCCC1CCSS1 (stereo unspecified)	–	–	–	–	Activity (Mus musculus [13]): inactive; Activity (Mus musculus [14]): inactive
NCCC(=O)Nc1ccc(-c2cn3c(=O)n(-c4ccccc4)nc3c(N)n2)cc1	0.00059 µM	0.479 µM	9.66 µM	0.509 µM	–
CC(C)(C)c1cc(-c2cn3c(=O)n(-c4ccccc4)nc3c(N)n2)ccc1O	0.0085 µM	> 30 µM	> 30 µM	> 30 µM	half-life [4]: ≥ 4 h; Activity (Microglia [5]): 46.4%; Activity (Microglia [7]): 28.6%; IC50 (Adenosine receptor A2a [9]): 0.179 µM; half-life [11]: 2.03 h
Nc1nc(-c2ccc(NC(=O)CCCCC3CCSS3)cc2)cn2c(=O)n(-c3ccccc3)nc12 (stereo unspecified)	0.005 µM	0.0084 µM	> 30 µM	> 30 µM	–
COc1ccc(-c2cn3c(=O)n(-c4ccccc4)nc3c(N)n2)c(OC)c1	0.0024 µM	0.028 µM	> 30 µM	0.118 µM	–
COc1ccc(-c2cn3c(=O)n(-c4ccccc4)nc3c(N)n2)cc1OC	0.0057 µM	0.059 µM	> 30 µM	0.0801 µM	–
COc1cc(-c2cn3c(=O)n(-c4ccccc4)nc3c(N)n2)cc(OC)c1OC	0.0035 µM	0.055 µM	> 30 µM	0.214 µM	–
C=CC(=O)Nc1ccc(-c2cn3c(=O)n(-c4ccccc4)nc3c(N)n2)cc1	0.0018 µM	0.263 µM	> 30 µM	> 30 µM	–
COc1cc(O)ccc1-c1cn2c(=O)n(-c3ccccc3)nc2c(N)n1	0.0168 µM	0.0297 µM	> 30 µM	11.1 µM	–
NC(=O)COc1ccc(-c2cn3c(=O)n(-c4ccccc4)nc3c(N)n2)cc1	0.026 µM	0.392 µM	> 30 µM	0.604 µM	–
